Laboratory results published in ChEMBL document CHEMBL1156459, “Discovery of a small molecule antagonist of the parathyroid hormone receptor by using an N-terminal parathyroid hormone peptide probe” (Proc Natl Acad Sci U S A, 2007).
Each block holds one compound with its values, some of them ahead of it. The source made the active and inactive calls. No cut-off for these calls is given here. Square brackets hold non-standard residues; d marks the D form. Peptide text beside a SMILES is read from it. * marks the point of attachment. X1 = O=C(c1ccccc1-c1c2ccc(=O)cc-2oc2cc(O)ccc12)*; hArg = N=C(N)NCCCC[C@H](N)C(=O)O; Aib = CC(C)(N)C(=O)O

Tests used:
Mus musculus = species on record: Mus musculus; assay: Inhibition of bone mineralization in embryonic mouse metatarsal; assay type: functional
[1] = target: Muscarinic acetylcholine receptor M5 (Homo sapiens) (UniProt P08912); assay: Inhibition of muscarinic M5 receptor at 20 uM
[2] = target: Alpha-2A adrenergic receptor (Homo sapiens) (UniProt P08913); assay: Inhibition of adrenergic alpha2A receptor at 20 uM
[3] = target: C-X-C chemokine receptor type 2 (Homo sapiens) (UniProt P25025); assay: Inhibition of CXCR2 at 20 uM
[4] = target: C-C chemokine receptor type 4 (Homo sapiens) (UniProt P51679); assay: Binding affinity to CCR4 at 20 uM
Substance-K receptor = Substance-K receptor (Homo sapiens, UniProt P21452); assay: Inhibition of neurokinin 2 receptor
[5] = target: 5-hydroxytryptamine receptor 2C (Homo sapiens) (UniProt P28335); assay: Inhibition of 5HT2C receptor at 20 uM
[6] = target: Parathyroid hormone/parathyroid hormone-related peptide receptor (Homo sapiens) (UniProt Q03431); assay: Antagonist activity at human PTH/PTH-related peptide receptor expressed in human CL0153 cells assessed as inhibition of DPC-AJ1951-induced cAMP production; assay type: functional, cell-based
How it was run: (§1)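 Cells lifted with EDTA after culture in DMEM with 10% FBS and refeeding 12–24 h before assay. Resuspended in HBSS/5 mM Hepes/0.1% BSA/0.5 mM IBMX, pH 7.4, and stimulated with agonist peptide with or without antagonist. cAMP read by AlphaScreen.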

[7] = target: Alpha-1D adrenergic receptor (Homo sapiens, UniProt P25100); assay: Inhibition of adrenergic Alpha-1D receptor
[8] = target: C-C chemokine receptor type 3 (Homo sapiens) (UniProt P51677); assay: Binding affinity to CCR3 at 20 uM
[9] = target: Histamine H1 receptor (Homo sapiens) (UniProt P35367); assay: Inhibition of histamine H1 receptor at 20 uM
[10] = target: C-C chemokine receptor type 5 (Homo sapiens) (UniProt P51681); assay: Binding affinity to CCR5 at 20 uM
[11] = target: T1, Parathyroid hormone/parathyroid hormone-related peptide receptor (Homo sapiens, UniProt Q03431); assay: Antagonist activity at PTH/PTH-related peptide receptor expressed in HKRK-B28 cells assessed as inhibition of DPC-AJ1951-induced cAMP production; assay type: functional, cell-based; how it was run: as §1
T1 sequence (Q03431 whole entry): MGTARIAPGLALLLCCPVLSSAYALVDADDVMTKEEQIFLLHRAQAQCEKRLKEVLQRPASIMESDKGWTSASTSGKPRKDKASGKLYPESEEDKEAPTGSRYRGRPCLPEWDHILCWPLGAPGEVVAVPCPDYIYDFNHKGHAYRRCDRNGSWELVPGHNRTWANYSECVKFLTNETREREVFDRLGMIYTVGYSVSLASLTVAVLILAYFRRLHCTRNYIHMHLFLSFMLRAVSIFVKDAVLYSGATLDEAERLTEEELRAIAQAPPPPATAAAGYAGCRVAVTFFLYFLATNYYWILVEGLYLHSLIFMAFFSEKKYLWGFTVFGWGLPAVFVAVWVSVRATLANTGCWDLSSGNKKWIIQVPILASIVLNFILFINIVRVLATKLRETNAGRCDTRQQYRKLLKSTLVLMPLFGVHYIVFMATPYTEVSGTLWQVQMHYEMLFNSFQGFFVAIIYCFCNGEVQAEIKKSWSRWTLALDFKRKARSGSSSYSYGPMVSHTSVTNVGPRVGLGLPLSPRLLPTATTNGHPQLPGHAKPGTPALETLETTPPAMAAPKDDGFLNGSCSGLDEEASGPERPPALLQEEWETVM

[12] = target: 5-hydroxytryptamine receptor 2A (Homo sapiens, UniProt P28223); assay: Inhibition of 5HT2A receptor
[13] = target: Alpha-2C adrenergic receptor (Homo sapiens, UniProt P18825); assay: Inhibition of adrenergic Alpha-2C receptor
[14] = target: D(2) dopamine receptor (Homo sapiens) (UniProt P14416); assay: Inhibition of dopamine D2 receptor at 20 uM
[15] = target: Parathyroid hormone/parathyroid hormone-related peptide receptor (Rattus norvegicus) (UniProt P25961); assay: Antagonist activity at rat PTH/PTH-related peptide receptor expressed in rat UMR106 cells assessed as inhibition of DPC-AJ1951-induced cAMP production; assay type: functional, cell-based; how it was run: as §1
[16] = target: C-X-C chemokine receptor type 3 (Homo sapiens) (UniProt P49682); assay: Inhibition of CXCR3 at 20 uM
[17] = target: T1, Parathyroid hormone/parathyroid hormone-related peptide receptor; assay: Displacement of [125I]DPC-AJ1951 from PTH/PTH-related peptide receptor expressed in HKRK-B28 cells; assay type: cell-based
How it was run: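 Whole HKRK-B28 cells plated at 30,000/well and incubated overnight at 37°C, 5% CO2. Incubated 3 h at room temperature, washed three times, bound radioactivity counted by scintillation.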

[18] = target: Alpha-1B adrenergic receptor (Homo sapiens) (UniProt P35368); assay: Inhibition of adrenergic Alpha-1B receptor at 20 uM
[19] = target: Parathyroid hormone/parathyroid hormone-related peptide receptor (Homo sapiens) (UniProt Q03431); assay: Antagonist activity at human PTH/PTH-related peptide receptor expressed in human SaOS2 assessed as inhibition of DPC-AJ1951-induced cAMP production; assay type: functional, cell-based; conditions: SAOS-2; how it was run: as §1
[20] = target: T1, Parathyroid hormone/parathyroid hormone-related peptide receptor; assay: Antagonist activity at PTH/PTH-related peptide receptor expressed in HKRK-B28 cells assessed as inhibition of parathyroid hormone (1 to 34)-induced cAMP production; assay type: functional, cell-based; how it was run: as §1
[21] = target: C-C chemokine receptor type 2 (Homo sapiens) (UniProt P41597); assay: Binding affinity to CCR2 at 20 uM
[22] = target: C-C chemokine receptor type 1 (Homo sapiens) (UniProt P32246); assay: Binding affinity to CCR1 at 20 uM
[23] = target: T1, Parathyroid hormone/parathyroid hormone-related peptide receptor; assay: Activity at human PTH/PTH-related peptide receptor expressed in HEK293 cells assessed as induction of luciferase activity by CRE-luciferase reporter assay; assay type: functional, cell-based
[24] = target: T2, Parathyroid hormone/parathyroid hormone-related peptide receptor (Rattus norvegicus, UniProt P25961); assay: Activity at rat PTH/PTH-related peptide receptor expressed in rat UMR106 cells assessed as cAMP formation; assay type: functional, cell-based
T2 sequence (P25961 whole entry): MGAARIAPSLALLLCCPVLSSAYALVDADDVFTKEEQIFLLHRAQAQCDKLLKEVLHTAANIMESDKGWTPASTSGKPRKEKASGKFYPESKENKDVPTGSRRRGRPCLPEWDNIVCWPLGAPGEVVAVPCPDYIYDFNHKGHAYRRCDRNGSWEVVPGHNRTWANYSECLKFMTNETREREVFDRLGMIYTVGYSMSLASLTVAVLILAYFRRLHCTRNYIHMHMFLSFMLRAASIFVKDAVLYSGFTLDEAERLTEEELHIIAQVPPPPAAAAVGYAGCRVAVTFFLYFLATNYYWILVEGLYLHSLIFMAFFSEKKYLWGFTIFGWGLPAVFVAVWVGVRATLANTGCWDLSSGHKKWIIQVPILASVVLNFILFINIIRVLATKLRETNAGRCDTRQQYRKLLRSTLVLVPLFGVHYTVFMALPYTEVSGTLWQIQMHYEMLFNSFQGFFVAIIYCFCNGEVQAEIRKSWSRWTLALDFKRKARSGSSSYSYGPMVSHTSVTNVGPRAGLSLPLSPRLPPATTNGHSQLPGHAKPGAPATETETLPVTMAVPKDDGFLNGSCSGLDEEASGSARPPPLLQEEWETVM
How it was run: (§2)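 Nonconfluent cells grown at 37°C in DMEM with 10% FBS, refed 12–24 h before assay. Rinsed with warm PBS, detached with prewarmed EDTA (37°C, 5–10 min), spun at 300 × g for 5 min. Resuspended in HBSS/5 mM Hepes/0.1% BSA/0.5 mM IBMX, pH 7.4. cAMP read by AlphaScreen.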

[25] = target: T1, Parathyroid hormone/parathyroid hormone-related peptide receptor; assay: Activity at human PTH/PTH-related peptide receptor expressed in SAOS2 cells assessed as cAMP formation; assay type: functional, cell-based, SAOS-2; how it was run: as §2

Chain of C-C chemokine receptor type 3 (Homo sapiens) (P51677 whole entry): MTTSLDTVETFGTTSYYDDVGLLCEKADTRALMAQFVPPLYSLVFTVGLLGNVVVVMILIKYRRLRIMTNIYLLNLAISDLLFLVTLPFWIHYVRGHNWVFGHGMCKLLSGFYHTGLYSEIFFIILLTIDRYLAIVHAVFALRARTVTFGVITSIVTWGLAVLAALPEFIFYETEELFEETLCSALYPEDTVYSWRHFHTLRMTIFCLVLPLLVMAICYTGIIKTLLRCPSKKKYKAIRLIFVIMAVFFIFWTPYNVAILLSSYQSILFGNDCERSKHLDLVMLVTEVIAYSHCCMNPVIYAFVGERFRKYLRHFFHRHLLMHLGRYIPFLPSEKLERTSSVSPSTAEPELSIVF
Chain of Histamine H1 receptor (Homo sapiens) (P35367 whole entry): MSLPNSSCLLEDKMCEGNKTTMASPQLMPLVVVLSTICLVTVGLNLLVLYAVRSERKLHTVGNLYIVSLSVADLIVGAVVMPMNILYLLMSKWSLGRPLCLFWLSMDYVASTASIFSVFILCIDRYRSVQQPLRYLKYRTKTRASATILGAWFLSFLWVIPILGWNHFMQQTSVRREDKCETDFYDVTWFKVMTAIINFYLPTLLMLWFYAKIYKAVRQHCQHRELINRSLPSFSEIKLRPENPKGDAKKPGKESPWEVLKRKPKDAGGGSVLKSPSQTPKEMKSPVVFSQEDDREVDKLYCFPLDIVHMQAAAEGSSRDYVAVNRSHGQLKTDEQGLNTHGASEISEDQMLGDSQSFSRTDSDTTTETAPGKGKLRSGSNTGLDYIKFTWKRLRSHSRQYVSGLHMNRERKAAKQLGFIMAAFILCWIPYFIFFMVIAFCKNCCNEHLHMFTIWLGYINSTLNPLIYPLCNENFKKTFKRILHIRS
Chain of D(2) dopamine receptor (Homo sapiens) (P14416 whole entry): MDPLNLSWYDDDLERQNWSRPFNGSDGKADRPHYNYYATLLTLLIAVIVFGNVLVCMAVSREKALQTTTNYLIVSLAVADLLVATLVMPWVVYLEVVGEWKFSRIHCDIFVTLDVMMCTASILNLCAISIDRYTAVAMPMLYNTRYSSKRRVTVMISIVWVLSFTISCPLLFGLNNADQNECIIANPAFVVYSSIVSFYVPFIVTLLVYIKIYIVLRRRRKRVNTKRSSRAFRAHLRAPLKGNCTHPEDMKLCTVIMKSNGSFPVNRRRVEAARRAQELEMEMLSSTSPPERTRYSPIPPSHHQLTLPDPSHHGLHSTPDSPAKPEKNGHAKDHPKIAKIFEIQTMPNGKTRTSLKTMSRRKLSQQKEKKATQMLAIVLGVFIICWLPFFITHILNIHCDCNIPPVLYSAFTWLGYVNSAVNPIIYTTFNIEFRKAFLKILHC
Chain of 5-hydroxytryptamine receptor 2A (P28223 whole entry): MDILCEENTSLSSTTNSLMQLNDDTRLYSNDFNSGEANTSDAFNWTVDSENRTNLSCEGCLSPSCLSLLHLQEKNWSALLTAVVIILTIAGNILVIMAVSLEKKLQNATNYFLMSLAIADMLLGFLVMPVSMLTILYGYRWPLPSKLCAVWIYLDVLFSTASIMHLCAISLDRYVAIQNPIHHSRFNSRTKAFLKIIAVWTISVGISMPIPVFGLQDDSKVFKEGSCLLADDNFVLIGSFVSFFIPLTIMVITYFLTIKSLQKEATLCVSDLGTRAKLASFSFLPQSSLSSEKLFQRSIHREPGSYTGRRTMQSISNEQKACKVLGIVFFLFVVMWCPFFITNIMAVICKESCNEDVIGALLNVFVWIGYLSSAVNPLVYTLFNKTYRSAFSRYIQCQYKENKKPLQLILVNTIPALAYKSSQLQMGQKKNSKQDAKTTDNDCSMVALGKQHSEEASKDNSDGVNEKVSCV
Chain of C-C chemokine receptor type 5 (Homo sapiens) (P51681 whole entry, looked up): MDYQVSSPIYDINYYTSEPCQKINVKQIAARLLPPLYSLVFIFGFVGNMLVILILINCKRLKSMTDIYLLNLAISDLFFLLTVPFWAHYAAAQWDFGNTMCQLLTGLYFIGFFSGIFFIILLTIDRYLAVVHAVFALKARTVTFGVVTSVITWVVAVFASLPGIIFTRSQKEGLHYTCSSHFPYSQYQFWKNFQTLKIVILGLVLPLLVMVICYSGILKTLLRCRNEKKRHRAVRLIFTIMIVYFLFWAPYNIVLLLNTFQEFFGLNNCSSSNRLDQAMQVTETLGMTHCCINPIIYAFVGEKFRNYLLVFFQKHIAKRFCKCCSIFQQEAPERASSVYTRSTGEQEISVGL
Chain of C-C chemokine receptor type 2 (Homo sapiens) (P41597 whole entry, looked up): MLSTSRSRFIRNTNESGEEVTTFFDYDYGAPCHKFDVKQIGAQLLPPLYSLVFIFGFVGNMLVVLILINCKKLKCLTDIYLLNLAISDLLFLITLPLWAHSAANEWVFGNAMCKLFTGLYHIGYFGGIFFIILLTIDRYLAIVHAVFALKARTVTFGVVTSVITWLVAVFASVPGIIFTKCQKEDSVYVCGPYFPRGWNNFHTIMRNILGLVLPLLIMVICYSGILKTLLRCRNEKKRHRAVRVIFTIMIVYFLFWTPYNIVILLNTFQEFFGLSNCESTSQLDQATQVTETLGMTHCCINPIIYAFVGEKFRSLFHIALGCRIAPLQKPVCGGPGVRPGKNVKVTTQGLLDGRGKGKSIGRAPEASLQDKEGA
Chain of C-C chemokine receptor type 4 (Homo sapiens) (P51679 whole entry): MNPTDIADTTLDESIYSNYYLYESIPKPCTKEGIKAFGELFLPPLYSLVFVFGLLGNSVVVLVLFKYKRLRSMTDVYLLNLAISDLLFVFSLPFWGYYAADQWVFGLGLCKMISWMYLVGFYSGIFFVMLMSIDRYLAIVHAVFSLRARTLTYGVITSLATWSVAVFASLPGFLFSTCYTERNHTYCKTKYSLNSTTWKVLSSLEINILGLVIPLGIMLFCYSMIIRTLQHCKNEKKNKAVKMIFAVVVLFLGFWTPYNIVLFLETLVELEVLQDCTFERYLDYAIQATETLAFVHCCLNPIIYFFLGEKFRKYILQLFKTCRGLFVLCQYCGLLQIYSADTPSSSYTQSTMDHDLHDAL
Chain of C-C chemokine receptor type 1 (Homo sapiens) (P32246 whole entry): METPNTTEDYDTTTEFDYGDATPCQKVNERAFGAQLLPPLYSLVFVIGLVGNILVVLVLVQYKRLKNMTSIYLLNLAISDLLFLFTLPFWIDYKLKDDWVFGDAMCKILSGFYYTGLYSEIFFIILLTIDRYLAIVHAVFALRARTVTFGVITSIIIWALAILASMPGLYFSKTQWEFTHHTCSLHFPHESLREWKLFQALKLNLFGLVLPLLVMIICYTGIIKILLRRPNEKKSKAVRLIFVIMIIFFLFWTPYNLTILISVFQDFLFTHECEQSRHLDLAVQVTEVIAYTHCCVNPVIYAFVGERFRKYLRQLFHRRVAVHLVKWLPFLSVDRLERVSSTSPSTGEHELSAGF
Chain of Alpha-2C adrenergic receptor (P18825 whole entry): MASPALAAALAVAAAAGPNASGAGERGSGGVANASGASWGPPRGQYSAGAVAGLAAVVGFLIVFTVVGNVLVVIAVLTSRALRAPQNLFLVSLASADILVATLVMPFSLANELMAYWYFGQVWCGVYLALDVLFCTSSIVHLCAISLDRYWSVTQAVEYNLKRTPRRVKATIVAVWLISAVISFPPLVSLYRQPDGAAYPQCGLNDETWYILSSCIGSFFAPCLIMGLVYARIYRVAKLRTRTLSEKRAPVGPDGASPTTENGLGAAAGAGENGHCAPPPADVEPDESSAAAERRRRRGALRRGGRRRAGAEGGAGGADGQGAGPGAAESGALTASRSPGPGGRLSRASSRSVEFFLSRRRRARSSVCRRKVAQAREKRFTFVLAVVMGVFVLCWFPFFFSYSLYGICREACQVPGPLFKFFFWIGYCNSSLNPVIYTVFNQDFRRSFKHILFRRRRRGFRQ
Chain of Muscarinic acetylcholine receptor M5 (Homo sapiens) (P08912 whole entry): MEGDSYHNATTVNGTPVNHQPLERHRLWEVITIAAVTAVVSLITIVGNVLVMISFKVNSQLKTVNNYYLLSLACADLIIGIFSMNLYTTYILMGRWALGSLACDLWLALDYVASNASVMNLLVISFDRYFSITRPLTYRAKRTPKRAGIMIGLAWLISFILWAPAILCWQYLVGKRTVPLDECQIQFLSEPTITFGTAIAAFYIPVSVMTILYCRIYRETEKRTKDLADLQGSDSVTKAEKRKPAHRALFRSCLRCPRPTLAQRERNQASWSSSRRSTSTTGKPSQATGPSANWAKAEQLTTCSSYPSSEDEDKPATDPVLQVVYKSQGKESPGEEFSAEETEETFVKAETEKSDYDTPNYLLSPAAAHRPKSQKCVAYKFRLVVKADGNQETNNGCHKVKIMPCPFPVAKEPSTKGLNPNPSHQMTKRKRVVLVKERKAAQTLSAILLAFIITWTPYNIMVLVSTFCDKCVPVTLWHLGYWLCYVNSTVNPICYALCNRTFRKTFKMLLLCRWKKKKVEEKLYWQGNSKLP
Chain of Alpha-1B adrenergic receptor (Homo sapiens) (P35368 whole entry): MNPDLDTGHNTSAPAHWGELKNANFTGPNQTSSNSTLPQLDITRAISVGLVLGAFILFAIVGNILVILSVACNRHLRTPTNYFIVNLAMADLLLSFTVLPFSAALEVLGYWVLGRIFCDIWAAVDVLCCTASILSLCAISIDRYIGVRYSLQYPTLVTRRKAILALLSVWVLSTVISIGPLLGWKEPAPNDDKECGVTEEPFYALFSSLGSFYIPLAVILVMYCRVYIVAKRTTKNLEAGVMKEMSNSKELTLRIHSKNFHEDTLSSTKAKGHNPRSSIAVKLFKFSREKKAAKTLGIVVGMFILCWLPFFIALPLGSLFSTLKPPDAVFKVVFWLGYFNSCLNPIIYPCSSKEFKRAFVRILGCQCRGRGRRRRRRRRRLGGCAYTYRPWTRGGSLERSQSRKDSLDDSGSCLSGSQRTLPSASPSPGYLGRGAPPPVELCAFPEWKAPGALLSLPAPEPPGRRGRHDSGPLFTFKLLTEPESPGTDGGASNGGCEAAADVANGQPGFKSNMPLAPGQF

SMILES: CC[C@H](C)[C@H](NC(=O)[C@H](CCC(=O)O)NC(=O)C(C)(C)NC(=O)[C@@H](NC(=O)C(C)(C)N)C(C)C)C(=O)N[C@@H](CCC(N)=O)C(=O)N[C@@H](CC(C)C)C(=O)N[C@@H](CCSC)C(=O)N[C@@H](Cc1cnc[nH]1)C(=O)N[C@@H](CCC(N)=O)C(=O)N[C@@H](CCCCNC(=N)N)C(=O)N[C@@H](C)C(=O)N[C@@H](CCCCN)C(=O)N[C@@H](Cc1c[nH]c2ccccc12)C(=O)O (H-[Aib]V[Aib]EIQLMHQ[hArg]AKW-OH)
Activity (Mus musculus): Active

Activity [1]: inactive | Activity [2]: inactive | Activity [3]: inactive | Activity [4]: inactive | IC50 (Substance-K receptor): 28 µM | Activity [5]: inactive | Activity [6]: Active | IC50 [7]: 13.8 µM | Activity [8]: inactive | Activity [9]: inactive | Activity [10]: inactive | IC50 [11]: 5.78 µM | IC50 [12]: 15 µM | IC50 [13]: 10.4 µM | Activity [14]: inactive | Activity [15]: Active | Activity [16]: inactive | IC50 [17]: 0.99 µM | Activity [18]: inactive | Activity [19]: Active | IC50 [20]: 68 µM | Activity [21]: inactive | Activity [22]: inactive
SMILES: CC[C@@H]1O[C@](/C=C/C2CC2)(C(F)(F)F)c2c(ccc(F)c2F)NC1=O

EC50 [23]: 0.053 µM | EC50 [24]: 0.251 µM | IC50 [17]: 10.1 µM | EC50 [25]: 1 µM
SMILES: CC[C@H](C)[C@H](NC(=O)[C@H](CCC(=O)O)NC(=O)[C@H](C)NC(=O)[C@@H](NC(=O)[C@H](C)N)C(C)C)C(=O)N[C@@H](CCC(N)=O)C(=O)N[C@@H](CC(C)C)C(=O)N[C@@H](CCSC)C(=O)N[C@@H](Cc1cnc[nH]1)C(=O)N[C@@H](CCC(N)=O)C(=O)N[C@@H](CCCCNC(=N)N)C(=O)N[C@@H](C)C(=O)N[C@@H](CCCCN)C(=O)N[C@@H](Cc1c[nH]c2ccccc12)C(=O)N[C@@H](CCCCNC(=O)c1ccccc1-c1c2ccc(=O)cc-2oc2cc(O)ccc12)C(N)=O (H-AVAEIQLMHQ[hArg]AKWK(X1)-NH2)
